# Measurements from PMC12542962 (Science Advances, 2025).
# Read-outs that look alike come from different tables or passages of the source.
# Columns and labels:
# CRKP [1] = assay: Time-dependent killing assay; format: cell-based, K. pneumoniae; conditions: TINA 20 μg/ml or imipenem 8 μg/ml alone, 24 hours
# CRKP [2] = assay: Resistance development assay, 20 passages; format: cell-based, K. pneumoniae; conditions: Klebsiella pneumoniae
# Summary of the method: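 Log-phase CRKP clinical isolate diluted in LB broth containing imipenem, with or without test compound, and cultured at 37°C for serial passaging.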
# CRKP [3] = assay: Lethal CRKP pneumonia model, survival; format: in vivo, BALB/c mice; conditions: single dose; TINA 10 mg/kg, imipenem 8 mg/kg, or 10 + 8 mg/kg; n = 10
# Summary of the method: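 Female BALB/c mice (n = 10 per group) infected with 5 × 10^7 CFU CRKP. Thirty minutes later they were treated with PBS, test compound 10 mg/kg, imipenem 8 mg/kg, or test compound plus imipenem (10 + 8 mg/kg) as a single or double dose. Survival was followed for 7 days postinfection and cumulative survival calculated.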
# CRKP, CRE, and CRAB = assay: Acute pneumonia models, blood indicators, histology and inflammation; format: in vivo, BALB/c mice; conditions: TINA 10 mg/kg or imipenem 8 mg/kg, single dose
structure (smiles),measurement,setting,value
"C[C@@H](O)[C@H]1C(=O)N2C(C(=O)O)=C(SCCN=CN)C[C@H]12 [Imipenem, imipenem]","change in bacteria counts, monotherapy",CRKP [1],increased by two orders of magnitude in bacteria counts
same,MIC,CRKP [2]; read-out: MIC after 20 passages,2050 µg/mL
same,MIC,CRKP [2]; read-out: MIC before passaging,64 µg/mL
same,survival rate at dpi 7,CRKP [3],30%
same,effect of monotherapy on live bacteria in the lungs,"CRKP, CRE, and CRAB",mere effects on eliminating live bacteria in the lungs
